The test system of series [1] is HepG2. Nature of the series: Cytotoxicity against human HepG2 cells up to 100 uM. Type of series: cell-based.
For series [2], the system named is HepG2. Description: Antihyperlipidemic activity in human HepG2 cells assessed as reduction of oleic acid-induced intracellular total cholesterol accumulation at 10 uM […] measured after 6 hrs. In kind it is functional, cell-based. The essentials: (§1)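 HepG2 cells were kept in DMEM with 10% FBS and penicillin/streptomycin (100 μg/mL). At 70–80% confluence they were loaded with 100 μM oleic acid in DMEM for 12 h, then exposed to 10 μM compound in DMEM/100 μM oleic acid for a further 6 h. Lovastatin was the positive control and DMEM/oleic acid the blank. Intracellular TC and TG were measured with kits, n = 3, repeated in triplicate, mean ± SEM.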

Series [3] relates to HepG2. Nature of the series: Antihyperlipidemic activity in human HepG2 cells assessed as reduction of oleic acid-induced lipid accumulation at 10 uM […] measured after 6 hrs by Oil Red O staining. In kind it is functional, cell-based. The essentials: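 HepG2 cells were grown in DMEM with 10% FBS and penicillin/streptomycin (100 μg/mL). At 70–80% confluence they received 100 μM oleic acid for 12 h, then 10 μM compound in DMEM/100 μM oleic acid for 6 h more. Lovastatin was the positive control and DMEM/oleic acid the blank. Neutral lipid was stained with Oil Red O and read at 358 nm, n = 8, repeated in triplicate, mean ± SEM.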

In series [4] the test system is HepG2. Description: Antihyperlipidemic activity in human HepG2 cells assessed as reduction of oleic acid-induced intracellular triglyceride accumulation at 10 uM […] measured after 6 hrs. In kind it is functional, cell-based. The gist of the method:
as §1

23 compounds from ChEMBL document CHEMBL3102708, “Chartarlactams A-P, phenylspirodrimanes from the sponge-associated fungus Stachybotrys chartarum with antihyperlipidemic activities” (J Nat Prod, 2014) can be followed below.

Each structure is given as a SMILES string. Active and inactive are the calls of the source. The rule behind the calls is not given here.

Take `C[C@@H]1CC[C@H]2C(C)(C)[C@H](O)CC[C@]2(C)[C@@]12Cc1c(O)cc3c(c1O2)CN(CCCCC(=O)O)C3=O`: the Activity result in the series on HepG2 [1] is given as “Non-toxic”.
As to `C[C@H]1CC[C@H]2C(C)(C)[C@H](O)CC[C@]2(C)[C@@]12Cc1c(O)cc3c(c1O2)CN(CCO)C3=O`, the result in the series on HepG2 [2] and with HepG2 [3] was Active. The Activity entry in the series with HepG2 [1] is “Non-toxic”.
Turning to `C[C@@H]1CC[C@H]2C(C)(C)[C@H](O)[C@H](O)C[C@]2(C)[C@@]12Cc1c(O)cc3c(c1O2)CNC3=O`, the Activity entry in the series with HepG2 [1] is given as “Non-toxic”.
Take `C[C@@H]1CC[C@H]2C(C)(C)[C@H](O)CC[C@]2(C)[C@@]12Cc1c(O[C@H]3O[C@H](CO)[C@@H](O)[C@H](O)[C@H]3O)cc3c(c1O2)CNC3=O`: the result with HepG2 [2] and with HepG2 [3] was Active. For the same compound, the Activity entry in the series with HepG2 [1] is given as “Non-toxic”.
`C[C@@H]1CC[C@H]2[C@](C)(CO)[C@H](O)CC[C@]2(C)[C@@]12Cc1c(O)cc3c(c1O2)CNC3=O`: the Activity result with HepG2 [1] is listed as “Non-toxic”.
Same read-out and setting: under `CC(=O)O[C@@H]1CC[C@@]2(C)[C@@H](CC[C@@H](C)[C@]23Cc2c(O)cc4c(c2O3)CNC4=O)C1(C)C` stands “Non-toxic”; under `C[C@@H]1CC[C@H]2C(C)(C)[C@H](O)CC[C@]2(C)[C@@]12Cc1c(O)cc3c(c1O2)C(=O)NC3=O`, “Non-toxic”.
For `C[C@@H]1CC[C@H]2C(C)(C)[C@H](O)CC[C@]2(C)[C@@]12Cc1c(O)cc3c(c1O2)C(=O)N(CCO)C3`, the Activity result in the series with HepG2 [1] is recorded as “Non-toxic”.
Consider `C[C@H]1CC[C@H]2C(C)(C)[C@H](O)[C@H](O)C[C@]2(C)[C@@]12Cc1c(O)cc3c(c1O2)C(=O)NC3`, for which, in the series with HepG2 [1], the Activity result is “Non-toxic”.
On to `C[C@H]1CC[C@H]2C(C)(C)[C@H](O)[C@H](O)C[C@]2(C)[C@@]12Cc1c(O)cc3c(c1O2)CNC3=O`, for which the Activity result in the series on HepG2 [1] is given as “Non-toxic”.
`C[C@H]1CC[C@H]2C(C)(C)[C@H](O)CC[C@]2(C)[C@@]12Cc1c(O)cc3c(c1O2)C(=O)NC3`: the result with HepG2 [4] and with HepG2 [3] was Active. The Activity result with HepG2 [1] was “Non-toxic”.
`C[C@@H]1CC[C@H]2C(C)(C)[C@@H](O)[C@H](O)C[C@]2(C)[C@@]12Cc1c(O)cc3c(c1O2)CNC3=O`: in the series with HepG2 [1], the Activity entry is “Non-toxic”.
Regarding `C[C@@H]1CC[C@H]2C(C)(C)[C@H](O)CC[C@]2(C)[C@@]12Cc1c(O)cc3c(c1O2)CN(CCO)C3=O`, in the series with HepG2 [1], the Activity entry was “Non-toxic”.
Turning to `CC(=O)O[C@@H]1[C@H](OC(C)=O)C[C@@]2(C)[C@@H](CC[C@@H](C)[C@]23Cc2c(O)cc4c(c2O3)CNC4=O)C1(C)C`, in the series on HepG2 [1], the Activity result is on record as “Non-toxic”.
As for `C[C@@H]1CC[C@H]2C(C)(C)C(=O)CC[C@]2(C)[C@@]12Cc1c(O)cc3c(c1O2)CNC3=O`, the outcome in the series with HepG2 [2], in the series on HepG2 [4] and in the series on HepG2 [3] was Active. Further, in the series on HepG2 [1], the Activity entry is “Non-toxic”.
Take `C[C@@H]1CC[C@H]2C(C)(C)[C@H](O)CC[C@]2(C)[C@@]12Cc1c(O)cc3c(c1O2)CNC3=O`: the Activity entry with HepG2 [1] is listed as “Non-toxic”.
Turning to `C[C@@H]1CC[C@H]2C(C)(C)[C@H](O)CC[C@]2(C)[C@@]12Cc1c(O)cc3c(c1O2)CN(C(Cc1ccccc1)C(=O)O)C3=O` (some centres not stated), the result in the series on HepG2 [2], with HepG2 [4] and in the series on HepG2 [3] was Active. Further, the Activity entry in the series with HepG2 [1] is “Non-toxic”.
Take `CC(=O)O[C@@H]1[C@H](O)C[C@@]2(C)[C@@H](CC[C@@H](C)[C@]23Cc2c(O)cc4c(c2O3)CNC4=O)C1(C)C`: the outcome in the series with HepG2 [4] and in the series with HepG2 [3] was Active. Moreover, the Activity result with HepG2 [1] is reported as “Non-toxic”.
Consider `C[C@H]1CC[C@H]2C(C)(C)[C@H](O)CC[C@]2(C)[C@@]12Cc1c(O)cc3c(c1O2)CNC3=O`, for which, in the series with HepG2 [1], the Activity entry is reported as “Non-toxic”.
Take `C[C@@H]1CC[C@H]2C(C)(C)[C@H](O)[C@H](O)C[C@]2(C)[C@@]12Cc1c(O)cc3c(c1O2)CN(CCO)C3=O`: the Activity entry in the series on HepG2 [1] is given as “Non-toxic”.
`C[C@@H]1CC[C@H]2C(C)(C)[C@H](O)CC[C@]2(C)[C@@]12Cc1c(O)cc3c(c1O2)/C(=C1\NC(=O)c2cc(O)c4c(c21)O[C@@]1(C4)[C@@H](C)CC[C@@H]2C(C)(C)[C@@H](O)CC[C@]21C)NC3=O`: the outcome in the series with HepG2 [2] and in the series with HepG2 [3] was Active. Further, in the series on HepG2 [1], the Activity result is given as “Non-toxic”.
For the compound `C[C@@H]1CC[C@H]2C(C)(C)[C@H](O)[C@@H](O)C[C@]2(C)[C@@]12Cc1c(O)cc3c(c1O2)CNC3=O`, the Activity entry in the series on HepG2 [1] is “Non-toxic”.
As for `C[C@@H]1CC[C@H]2C(C)(C)[C@H](O)CC[C@]2(C)[C@@]12Cc1c(O)cc3c(c1O2)C(=O)NC3`, the result in the series on HepG2 [2], in the series with HepG2 [4] and in the series on HepG2 [3] was Active. Further, the Activity result in the series with HepG2 [1] was “Non-toxic”.
